≈ marks a conversion by molar mass, not a printed value. Calls of active or inactive are those of the source. The rule behind the calls is not given here.
Tests used:
Staphylococcus aureus [1] = assay: Antimicrobial activity against methicillin-resistant Staphylococcus aureus NB01021 infected in po dosed BALB/c mouse administered 0, 4, 23 hrs post infection; type: functional
How it was run: (§1)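 Female BALB/c mice (19–23 g) infected intraperitoneally with MRSA NB01021 in 5% hog gastric mucin, 2.1 × 10^7 to 2.8 × 10^7 CFU/mouse (0.3 ml), 10–100× minimal lethal dose. Three dose levels, groups of 5–6; vehicle controls. Treatment 0, 4 and 23 h post-infection. Observed 8 days; ED50 with 95% CI by probit analysis of day-8 survival.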

Streptococcus pneumoniae [2] = assay: Antimicrobial activity against multiple drug resistant Streptococcus pneumoniae ATCC 700677 infected in po dosed BALB/c mouse administered twice daily for 3 days; type: functional; settings: ATCC 700677, po, 72 h
How it was run: (§2)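 Female BALB/c mice (19–23 g) infected intraperitoneally with ATCC 700677 from a 5-h Todd-Hewitt–30% horse serum log culture, suspended in 5% hog mucin, 1.5 × 10^7 to 2 × 10^7 CFU/mouse. Groups of 5–6, typically three dose levels; vehicle controls. Dosed 1, 5, 17, 27, 42, 51 h post-infection. ED50 from day-8 survival by probit analysis, with 95% CI.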

Streptococcus pneumoniae [3] = assay: Antimicrobial activity against multiple drug resistant Streptococcus pneumoniae ATCC 700677 infected in sc dosed BALB/c mouse administered twice daily for 3 days; type: functional; settings: ATCC 700677, sc, 72 h; how it was run: as §2
Streptococcus pneumoniae [4] = assay: Antimicrobial activity against Streptococcus pneumoniae ATCC 6303 infected in BALB/c mouse pneumonia model assessed as reduction in lung bacterial load at 80 mg/kg, po administered twice daily 3 days starting 16 hrs post infection; type: functional
How it was run: (§3)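 Anesthetized (ketamine/xylazine) female BALB/c mice (19 to 22 g) inoculated intranasally with 50 µl log-phase culture (1.4 × 10^5 CFU/mouse). Oral treatment, six mice per group, at 16, 27, 40, 51, 64 and 75 h postinfection; vehicle controls. Lungs harvested one day after last dose, homogenized, plated; log10 CFU/lung. Deaths assigned 9 log10 CFU/lung; Kruskal-Wallis with Dunn's test versus control.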

Streptococcus pneumoniae [5] = assay: Antimicrobial activity against Streptococcus pneumoniae ATCC 6303 infected in BALB/c mouse pneumonia model assessed as reduction in lung bacterial load at 40 mg/kg, po administered twice daily 3 days starting 16 hrs post infection; type: functional; how it was run: as §3
Streptococcus pneumoniae [6] = assay: Antimicrobial activity against Streptococcus pneumoniae ATCC 6303 infected in BALB/c mouse pneumonia model assessed as complete eradication of bacteria at 40 mg/kg, po administered twice daily 3 days starting 16 hrs post infection; type: functional, organism-based; design: dose 40 mg/kg; how it was run: as §3
Streptococcus pneumoniae [7] = assay: Antimicrobial activity against Streptococcus pneumoniae ATCC 6303 infected in po dosed BALB/c mouse pneumonia model assessed as complete eradication of bacteria administered twice daily 3 days starting 16 hrs post infection; type: functional; how it was run: as §3
Staphylococcus aureus [8] = assay: Antimicrobial activity against multiple drug resistant Staphylococcus aureus NB01021 infected in immunocompetent NMRI mouse soft tissue infection model assessed as reduction in thigh bacterial load at 5.6 mg/kg, po administered thrice a day for 2 days; type: functional
How it was run: (§4)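 Thigh infection: 50 µl of freshly prepared NB01021 suspension (3.8 × 10^6 CFU/thigh) injected intramuscularly into the left hind thigh of female NMRI mice (20–23 g). Oral doses at 0, 4, 8, 24, 28, 32 h; vehicle controls. Thighs excised 18 h after last dose, homogenized in saline and plated on blood agar (detection limit 100 CFU/thigh). Medians compared to controls by Mann-Whitney rank sum test.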

Staphylococcus aureus [9] = assay: Antimicrobial activity against multiple drug resistant Staphylococcus aureus NB01021 infected in immunocompetent NMRI mouse soft tissue infection model assessed as reduction in thigh bacterial load at 16.7 mg/kg, po administered thrice a day for 2 days; type: functional; how it was run: as §4
Staphylococcus aureus [10] = assay: Antimicrobial activity against multiple drug resistant Staphylococcus aureus NB01021 infected in immunocompetent NMRI mouse soft tissue infection model assessed as reduction in thigh bacterial load at 50 mg/kg, po administered thrice a day for 2 days; type: functional; how it was run: as §4
Mus musculus [11] = assay: Drug concentration at time zero in CD1 mouse at 5 mg/kg, iv by liquid chromatography/mass spectroscopy; type: ADME, organism-based; design: dose 5 mg/kg, route intravenous; settings: in vivo
How it was run: (§5)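 CD1 mice given 20 mg/kg p.o. or 5 mg/kg i.v.; blood sampled from three mice per time point, first at 0.083 h (i.v.) or 0.25 h (p.o.), last at 24 h. Plasma separated by centrifugation (10,000 rpm, 10 min, 4°C), stored at −80°C, assayed by LC/MS. Mean concentration-time course used for parameters; F from ratio of dose-normalized AUCs; C0 extrapolated from i.v. curve.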

Streptococcus pneumoniae [12] = assay: Antimicrobial activity against Streptococcus pneumoniae ATCC 6303 infected in BALB/c mouse pneumonia model assessed as reduction in lung bacterial load at 20 mg/kg, po administered twice daily 3 days starting 16 hrs post infection; type: functional; how it was run: as §3
Staphylococcus aureus [13] = assay: Antimicrobial activity against methicillin-susceptible Staphylococcus aureus ATCC 49951 by broth microdilution method; type: functional
How it was run: (§6)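 MICs determined by broth microdilution following CLSI guidelines. Inocula came from overnight Mueller-Hinton broth (ATCC 49951, NB01021) or overnight Trypticase soy agar culture (ATCC 6301). ATCC 6303 and ATCC 700677 came from a 5-h log culture in Todd-Hewitt broth–30% horse serum.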

Staphylococcus aureus [14] = assay: Antimicrobial activity against methicillin-susceptible Staphylococcus aureus ATCC 13709 by broth microdilution method; type: functional
How it was run: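 MIC by broth microdilution following CLSI guidelines.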

Staphylococcus aureus [15] = assay: Antimicrobial activity against methicillin-resistant Staphylococcus aureus NB01021 by broth microdilution method; type: functional; how it was run: as §6
Streptococcus pneumoniae [16] = assay: Antimicrobial activity against Streptococcus pneumoniae ATCC 6301 by broth microdilution method; type: functional; how it was run: as §6
Streptococcus pneumoniae [17] = assay: Antimicrobial activity against Streptococcus pneumoniae ATCC 6303 by broth microdilution method; type: functional; how it was run: as §6
Streptococcus pneumoniae [18] = assay: Antimicrobial activity against multiple drug-resistant Streptococcus pneumoniae ATCC 700677 by broth microdilution method; type: functional; how it was run: as §6
[19] = AUC in CD1 mouse at 5 mg/kg, iv by liquid chromatography/mass spectroscopy; type: ADME, organism-based; design: dose 5 mg/kg, route intravenous; settings: plasma; how it was run: as §5
[20] = Clearance in CD1 mouse at 5 mg/kg, iv by liquid chromatography/mass spectroscopy; type: ADME, organism-based; design: dose 5 mg/kg, route intravenous; settings: in vivo; how it was run: as §5
[21] = Volume of distribution at steady state in CD1 mouse at 5 mg/kg, iv by liquid chromatography/mass spectroscopy; type: ADME, organism-based; design: dose 5 mg/kg, route intravenous; settings: in vivo, read-out: Vdss; how it was run: as §5
[22] = AUC in CD1 mouse at 20 mg/kg, po by liquid chromatography/mass spectroscopy; type: ADME, organism-based; design: dose 20 mg/kg, route oral; settings: plasma; how it was run: as §5
Mus musculus [23] = assay: Cmax in CD1 mouse at 20 mg/kg, po by liquid chromatography/mass spectroscopy; type: ADME, organism-based; design: dose 20 mg/kg, route oral; settings: in vivo; how it was run: as §5
[24] = Tmax in CD1 mouse at 20 mg/kg, po by liquid chromatography/mass spectroscopy; type: ADME, organism-based; design: dose 20 mg/kg, route oral; settings: in vivo; how it was run: as §5
Staphylococcus aureus [25] = assay: Antimicrobial activity against methicillin susceptible Staphylococcus aureus ATCC 49951 infected in po dosed NMRI mouse treated 1 and 5 hrs post infection; type: functional; settings: ATCC 49951, po
How it was run: (§7)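 Intraperitoneal infection (0.3 ml/mouse, 10 to 100 times minimal lethal dose) with inoculum in 0.86% NaCl; ATCC 49951 grown overnight in Mueller-Hinton broth (1.7 × 10^7 to 2.2 × 10^7 CFU/mouse), ATCC 13709 in tryptic soy broth (7.3 × 10^7 to 2 × 10^8 CFU/mouse). Groups of 5 to 6 mice, typically three doses, treated 1 and 5 h postinfection; vehicle controls. ED50 by probit analysis of day-8 survival.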

Staphylococcus aureus [26] = assay: Antimicrobial activity against methicillin susceptible Staphylococcus aureus ATCC 49951 infected in sc dosed NMRI mouse treated 1 and 5 hrs post infection; type: functional; settings: ATCC 49951, sc; how it was run: as §7
Staphylococcus aureus [27] = assay: Antimicrobial activity against methicillin susceptible Staphylococcus aureus ATCC 13709 infected in po dosed NMRI mouse treated 1 and 5 hrs post infection; type: functional; settings: ATCC 13709, po; how it was run: as §7
Staphylococcus aureus [28] = assay: Antimicrobial activity against methicillin-resistant Staphylococcus aureus NB01021 infected in sc dosed BALB/c mouse administered 0, 4, 23 hrs post infection; type: functional; how it was run: as §1
[29] = Bioavailability in CD1 mouse at 20 mg/kg, po by liquid chromatography/mass spectroscopy; settings: in vivo
Streptococcus pneumoniae [30] = assay: Antimicrobial activity against Streptococcus pneumoniae ATCC 6301 infected in po dosed NMRI mouse administered thrice daily for 4 days; settings: ATCC 6301, po, 96 h

SMILES	ED50 (Staphylococcus aureus [1]) [mg/kg]	ED50 (Streptococcus pneumoniae [2]) [mg/kg]	MIC (Staphylococcus aureus [13]) [µg/mL]	MIC (Staphylococcus aureus [14]) [µg/mL]	MIC (Staphylococcus aureus [15]) [µg/mL]	MIC (Streptococcus pneumoniae [16]) [µg/mL]	MIC (Streptococcus pneumoniae [17]) [µg/mL]	MIC (Streptococcus pneumoniae [18]) [µg/mL]	ED50 (Staphylococcus aureus [25]) [mg/kg]	ED50 (Staphylococcus aureus [26]) [mg/kg]	ED50 (Staphylococcus aureus [27]) [mg/kg]	ED50 (Streptococcus pneumoniae [30]) [mg/kg]	other results
CCCC[C@H](CN(O)C=O)C(=O)N1CCC[C@H]1C(=O)Nc1ccc(F)c[n+]1[O-]	5.9	36.6	0.125 (≈ 0.315 µM)	4 (≈ 10.1 µM)	2 (≈ 5.05 µM)	0.125 (≈ 0.315 µM)	2 (≈ 5.05 µM)	0.5 (≈ 1.26 µM)	2.3	1.1	13.2	6.4	ED50 (Streptococcus pneumoniae [3]): 4.8 mg/kg; log10cfu (Streptococcus pneumoniae [4]): 2.3; log10cfu (Streptococcus pneumoniae [5]): <2; Activity (Streptococcus pneumoniae [6]): Active; ED50 (Streptococcus pneumoniae [7]): 23.3 mg/kg; log10cfu (Staphylococcus aureus [8]): 6.3; log10cfu (Staphylococcus aureus [9]): 5.6; log10cfu (Staphylococcus aureus [10]): 3.6; Drug uptake (Mus musculus [11]): 5361 ng/mL; log10cfu (Streptococcus pneumoniae [12]): 5.1; AUC [19]: 2690 ng·h/mL; clearance [20]: 30.8 mL/min/kg; Vd [21]: 3.12 L/kg; AUC [22]: 5700 ng·h/mL; Cmax (Mus musculus [23]): 4250 ng/mL; Tmax [24]: 30 min; ED50 (Staphylococcus aureus [28]): 0.7 mg/kg; bioavailability [29]: 53%
CC1(C)S[C@@H]2[C@H](NC(=O)[C@H](N)c3ccc(O)cc3)C(=O)N2[C@H]1C(=O)O [AMOXICILLIN]	> 50	–	0.5 (≈ 1.37 µM)	1 (≈ 2.74 µM)	128 (≈ 350 µM)	0.03 (≈ 0.0821 µM)	0.03 (≈ 0.0821 µM)	4 (≈ 10.9 µM)	–	–	–	–	–
CC[C@H]1OC(=O)[C@H](C)[C@@H](O[C@H]2C[C@@](C)(OC)[C@@H](O)[C@H](C)O2)[C@H](C)[C@@H](O[C@@H]2O[C@H](C)C[C@H](N(C)C)[C@H]2O)[C@](C)(OC)C[C@@H](C)C(=O)[C@H](C)[C@@H](O)[C@]1(C)O [CLARITHROMYCIN]	–	> 60	1 (≈ 1.34 µM)	0.5 (≈ 0.668 µM)	> 64	0.015 (≈ 0.0201 µM)	0.03 (≈ 0.0401 µM)	32 (≈ 42.8 µM)	7.7	1.2	8.7	2.1	–
CC(=O)NC[C@H]1CN(c2ccc(N3CCOCC3)c(F)c2)C(=O)O1 [LINEZOLID]	2	–	1 (≈ 2.96 µM)	1 (≈ 2.96 µM)	1 (≈ 2.96 µM)	–	–	0.25 (≈ 0.741 µM)	7	7.4	10.3	5.6	–

Source: ChEMBL document CHEMBL1671663, “In vivo characterization of the peptide deformylase inhibitor LBM415 in murine infection models” (Antimicrob Agents Chemother, 2009)
